One compound from ChEMBL document CHEMBL3758117, “Discovery of indeno[1,2-b]quinoxaline derivatives as potential anticancer agents” (Eur J Med Chem, 2016) can be followed below.

The structures appear in SMILES notation. The source made the active and inactive calls. No cut-off for these calls is given here.

A short description of test [1]: Induction of apoptosis in human HuH7 cells assessed as upregulation of Bax expression at 1 to 10 uM after 24 hrs by Western blot analysis. The format is functional, cell-based. To be noted: Huh-7. Summed up:
(§1)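 Huh-7 cells were treated with DMSO or compound at 1, 5 and 10 μM for 24 h. Cells were lysed in NP-40 buffer with protease and phosphatase inhibitors, and protein was measured by Bradford. Lysate protein was resolved by SDS-PAGE and transferred to PVDF. Membranes were blocked in 5% milk, probed with primary antibodies for 2 h and secondary antibodies for 30 min, and detected by ECL, with β-actin as loading control.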
For orientation: Immunoblotting shows a protein as a band on a membrane.

Test [2] deals with Huh-7. As to the kind of experiment: Induction of apoptosis in human HuH7 cells assessed as downregulation of Bcl-2 expression at 1 to 10 uM after 24 hrs by Western blot analysis. The test is classed as functional, cell-based. Summed up:
as §1

The target in test [3] is Proto-oncogene tyrosine-protein kinase Src (Homo sapiens) (UniProt P12931). As to the kind of experiment: Inhibition of Src phosphorylation in human HuH7 cells at 1 to 10 uM after 24 hrs by immunoblot analysis. The format is cell-based. To be noted: Huh-7. In a few lines: as §1
Proto-oncogene tyrosine-protein kinase Src (Homo sapiens), sequence (P12931 2-536 limits assumed): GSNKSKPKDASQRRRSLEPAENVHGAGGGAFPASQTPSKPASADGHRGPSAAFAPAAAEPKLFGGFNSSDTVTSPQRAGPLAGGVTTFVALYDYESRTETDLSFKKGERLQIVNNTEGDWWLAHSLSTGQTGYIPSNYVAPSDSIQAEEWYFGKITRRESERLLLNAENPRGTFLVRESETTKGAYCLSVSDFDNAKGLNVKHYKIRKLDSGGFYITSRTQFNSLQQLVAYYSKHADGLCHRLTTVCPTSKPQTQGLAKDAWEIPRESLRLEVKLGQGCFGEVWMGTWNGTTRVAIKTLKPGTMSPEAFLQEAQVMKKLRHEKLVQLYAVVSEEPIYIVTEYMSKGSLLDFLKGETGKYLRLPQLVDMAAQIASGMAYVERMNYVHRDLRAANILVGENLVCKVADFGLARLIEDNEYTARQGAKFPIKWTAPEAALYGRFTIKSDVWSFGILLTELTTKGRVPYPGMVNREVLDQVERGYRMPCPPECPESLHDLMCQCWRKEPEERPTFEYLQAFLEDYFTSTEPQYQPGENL
Test [4] concerns the target RAC-beta serine/threonine-protein kinase (Homo sapiens) (UniProt P31751). As to the kind of experiment: Inhibition of AKT2 phosphorylation in human HuH7 cells at 1 to 10 uM after 24 hrs by immunoblot analysis. The format is cell-based. To be noted: Huh-7. Summed up: as §1
Test [5] deals with Huh-7. As to the kind of experiment: Antitumor activity against human HuH7 cells xenografted in zebrafish assessed as reduction in tumor size after 24 to 48 hrs post injection by fluorescence microscopy. The test is classed as functional, cell-based. In a few lines: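 About 100 Huh-7 cells were implanted into the yolk sac of anesthetized 48 hpf zebrafish embryos. Embryos were then kept in water containing compound at 0.1 to 2.0 μg/ml for 24 and 48 h post-injection. Embryos were imaged by fluorescence microscopy, with red fluorescence intensity taken as proportional to xenograft tumor size.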

Another test concerns MDA-MB-231. As to the kind of experiment: Antiproliferative activity against human MDA-MB-231 cells after 72 hrs by XTT assay. The test is classed as functional, cell-based. Conditions: MDA-MB-231, 72 h. Summed up: (§2)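 Cells kept as monolayers in DMEM with 10% FBS, penicillin, streptomycin and amphotericin at 37°C, 5% CO2. Seeded at 5 x 10³ cells/well and exposed to compound for 72 h in medium with 10% FBS. XTT plus electron-coupling reagent added, 4 h at 37°C, absorbance read at 492 nm. Percent of control growth uses mean absorbance (n = 3). The 50% value is taken from the linear portion of the curve.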

The nature of test [6]: Antiproliferative activity against human H1299 cells after 72 hrs by XTT assay. To be noted: NCI-H1299, 72 h. The test is classed as functional, cell-based. In a few lines: as §2
Background: Formazan colour is commonly taken as a measure of viable cells.

The nature of test [7]: Antiproliferative activity against human PC3 cells after 72 hrs by XTT assay. Conditions: PC-3, 72 h. The format is functional, cell-based. In a few lines: as §2
In test [8] the test system is MRC5. Kind of test: Antiproliferative activity against human MRC5 cells after 72 hrs by XTT assay. The test is classed as cell-based. To be noted: MRC5, 72 h. In a few lines: as §2
The subject of test [9] is MRC5. As to the kind of experiment: Selectivity index, ratio of IC50 for human MRC5 cells to IC50 for human PC3 cells. The test is classed as functional.
Test [10] concerns Huh-7. Kind of test: Selectivity index, ratio of IC50 for human MRC5 cells to IC50 for human HuH7 cells. The format is functional.
The target of test [11] is T1, DNA topoisomerase 1 (Homo sapiens) (UniProt P11387).
T1 sequence (whole entry): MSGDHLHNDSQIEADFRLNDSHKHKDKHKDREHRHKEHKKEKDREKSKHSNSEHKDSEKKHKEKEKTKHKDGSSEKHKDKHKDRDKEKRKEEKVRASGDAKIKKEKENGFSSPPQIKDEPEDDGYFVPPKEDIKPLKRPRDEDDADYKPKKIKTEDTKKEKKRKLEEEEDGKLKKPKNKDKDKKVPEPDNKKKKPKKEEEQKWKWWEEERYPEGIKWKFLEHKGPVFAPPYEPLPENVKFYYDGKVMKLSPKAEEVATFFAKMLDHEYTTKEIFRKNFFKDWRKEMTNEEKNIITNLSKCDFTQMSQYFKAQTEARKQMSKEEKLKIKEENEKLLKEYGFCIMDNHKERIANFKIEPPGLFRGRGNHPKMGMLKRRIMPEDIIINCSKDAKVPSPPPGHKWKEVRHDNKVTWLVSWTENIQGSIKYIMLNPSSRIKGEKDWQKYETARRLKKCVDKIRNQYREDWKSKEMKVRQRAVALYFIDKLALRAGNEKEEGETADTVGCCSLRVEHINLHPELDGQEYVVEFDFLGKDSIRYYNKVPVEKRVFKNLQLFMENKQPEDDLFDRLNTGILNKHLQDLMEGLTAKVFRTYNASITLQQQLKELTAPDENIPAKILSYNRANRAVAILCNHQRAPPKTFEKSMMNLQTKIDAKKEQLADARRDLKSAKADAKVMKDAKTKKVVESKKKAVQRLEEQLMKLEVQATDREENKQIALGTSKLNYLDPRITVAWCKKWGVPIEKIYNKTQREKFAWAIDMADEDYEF
As to the kind of experiment: Inhibition of human DNA topoisomerase 1-mediated relaxation of supercoiled pBR322 DNA at 100 uM after 30 mins by ethidium bromide staining based agarose gel electrophoresis. Summed up: (§3)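 Human topo I or topo II (2 units) was reacted with 0.2 μg supercoiled pBR322 in 20 μl Tris-HCl pH 7.5 containing KCl, DTT, EDTA, MgCl2 and BSA, with DMSO held at 0.5%, for 30 min at 37°C. The reaction was stopped with SDS. Samples were run on 1% agarose in Tris-acetate/EDTA at 1.5 V/cm for 2-3 h and stained with ethidium bromide. Relaxation was quantified by densitometry of the supercoiled band area.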

Test [12] deals with DNA topoisomerase 2-alpha (Homo sapiens) (UniProt P11388). Kind of test: Inhibition of human DNA topoisomerase 2-mediated relaxation of supercoiled pBR322 DNA at 100 uM after 30 mins by ethidium bromide staining based agarose gel electrophoresis. In a few lines:
as §3

Test [13] in a line: Cell cycle arrest in human HuH7 cells assessed as accumulation at subG1 phase at 1 uM for 24 hrs by propidium iodide staining based flow cytometry (reference value: 1.3 +/- 0.7%). Conditions: Huh-7. The format is functional. A general note: Flow cytometry measures light scatter and fluorescence of single cells or particles in a stream.
The nature of test [14]: Cell cycle arrest in human HuH7 cells assessed as accumulation at G1 phase at 5 uM for 24 hrs by propidium iodide staining based flow cytometry (reference value: 62.1 +/- 1.4%). The format is functional. To be noted: Huh-7.
The nature of test [15]: Cell cycle arrest in human HuH7 cells assessed as accumulation at G1 phase at 10 uM for 24 hrs by propidium iodide staining based flow cytometry (reference value: 62.1 +/- 1.4%). Conditions: Huh-7. The format is functional.
Test [16] can be described thus: Cell cycle arrest in human HuH7 cells assessed as accumulation at S phase at 1 uM for 24 hrs by propidium iodide staining based flow cytometry (reference value: 11.4 +/- 2.4%). The format is functional. To be noted: Huh-7.
A short description of test [17]: Cell cycle arrest in human HuH7 cells assessed as accumulation at G2/M phase at 1 uM for 24 hrs by propidium iodide staining based flow cytometry (reference value: 25.2 +/- 3.5%). The format is functional. Conditions: Huh-7.
A short description of test [18]: Downregulation of cyclin B1 expression in human HuH7 cells at 1 to 10 uM after 24 hrs by immunoblot analysis. The format is functional, cell-based. Conditions: Huh-7. In a few lines: as §1
A short description of test [19]: Downregulation of cyclin D1 expression in human HuH7 cells at 1 to 10 uM after 24 hrs by immunoblot analysis. The format is functional, cell-based. Conditions: Huh-7. In a few lines: as §1

RAC-beta serine/threonine-protein kinase (Homo sapiens), sequence (P31751 whole entry): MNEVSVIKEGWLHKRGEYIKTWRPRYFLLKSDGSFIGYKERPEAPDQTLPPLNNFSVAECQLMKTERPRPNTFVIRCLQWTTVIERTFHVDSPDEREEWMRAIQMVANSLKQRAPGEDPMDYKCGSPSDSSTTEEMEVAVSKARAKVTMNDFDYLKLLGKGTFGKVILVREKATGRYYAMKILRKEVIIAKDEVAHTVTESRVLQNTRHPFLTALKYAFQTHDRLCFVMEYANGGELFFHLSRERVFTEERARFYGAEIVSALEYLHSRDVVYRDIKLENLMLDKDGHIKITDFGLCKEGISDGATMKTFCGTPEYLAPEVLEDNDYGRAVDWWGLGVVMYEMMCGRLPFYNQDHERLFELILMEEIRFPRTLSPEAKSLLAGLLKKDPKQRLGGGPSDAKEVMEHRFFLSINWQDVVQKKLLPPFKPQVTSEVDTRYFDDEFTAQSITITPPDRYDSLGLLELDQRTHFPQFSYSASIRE
DNA topoisomerase 2-alpha (Homo sapiens), sequence (P11388 whole entry): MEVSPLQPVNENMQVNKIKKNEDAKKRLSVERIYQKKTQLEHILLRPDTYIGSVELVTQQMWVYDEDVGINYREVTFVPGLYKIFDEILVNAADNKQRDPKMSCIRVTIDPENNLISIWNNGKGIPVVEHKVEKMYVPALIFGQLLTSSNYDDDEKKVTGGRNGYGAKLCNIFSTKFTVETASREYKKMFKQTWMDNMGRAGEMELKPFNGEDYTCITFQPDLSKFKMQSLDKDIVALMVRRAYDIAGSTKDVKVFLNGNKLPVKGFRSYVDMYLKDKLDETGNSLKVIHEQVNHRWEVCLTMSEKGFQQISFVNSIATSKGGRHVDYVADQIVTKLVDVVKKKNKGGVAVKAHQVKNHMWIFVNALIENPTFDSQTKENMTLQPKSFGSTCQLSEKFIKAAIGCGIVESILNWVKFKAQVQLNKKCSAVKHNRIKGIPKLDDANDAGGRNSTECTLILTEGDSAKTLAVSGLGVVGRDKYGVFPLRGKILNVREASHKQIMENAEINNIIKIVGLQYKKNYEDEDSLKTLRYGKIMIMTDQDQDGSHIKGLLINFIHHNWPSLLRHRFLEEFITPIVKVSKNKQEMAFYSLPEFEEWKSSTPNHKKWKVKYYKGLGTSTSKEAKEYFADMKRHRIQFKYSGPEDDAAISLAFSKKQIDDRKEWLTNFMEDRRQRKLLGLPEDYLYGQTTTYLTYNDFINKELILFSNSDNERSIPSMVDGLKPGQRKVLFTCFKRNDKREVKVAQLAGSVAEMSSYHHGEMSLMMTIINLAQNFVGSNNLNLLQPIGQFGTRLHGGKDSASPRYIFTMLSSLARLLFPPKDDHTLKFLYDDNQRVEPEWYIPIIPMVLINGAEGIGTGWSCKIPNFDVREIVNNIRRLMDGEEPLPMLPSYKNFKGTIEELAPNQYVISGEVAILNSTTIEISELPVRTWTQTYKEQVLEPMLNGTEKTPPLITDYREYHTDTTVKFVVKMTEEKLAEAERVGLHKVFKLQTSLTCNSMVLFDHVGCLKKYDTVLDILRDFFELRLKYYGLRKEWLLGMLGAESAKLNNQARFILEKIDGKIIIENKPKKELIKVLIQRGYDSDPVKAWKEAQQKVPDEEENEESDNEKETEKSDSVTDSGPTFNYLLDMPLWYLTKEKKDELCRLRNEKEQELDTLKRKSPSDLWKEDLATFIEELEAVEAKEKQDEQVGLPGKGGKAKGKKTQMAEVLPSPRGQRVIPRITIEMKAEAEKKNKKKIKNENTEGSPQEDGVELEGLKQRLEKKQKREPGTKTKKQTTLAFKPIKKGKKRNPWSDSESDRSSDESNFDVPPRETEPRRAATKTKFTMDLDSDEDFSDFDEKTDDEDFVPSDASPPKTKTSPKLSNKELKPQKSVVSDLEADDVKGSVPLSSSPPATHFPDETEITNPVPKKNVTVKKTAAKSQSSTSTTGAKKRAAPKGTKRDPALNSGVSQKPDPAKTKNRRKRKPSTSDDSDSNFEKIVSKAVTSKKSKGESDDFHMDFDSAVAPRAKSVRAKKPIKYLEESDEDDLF

`CN(C)CCCNC(=O)c1cccc2nc3c(nc12)-c1ccccc1/C3=N\OCCCN(C)C.Cl`: the Activity result in test [1] is “Dose-dependent effect”; in the test on Huh-7 [2] it was “Dose-dependent effect”; in test [13] it was 3.8%; in [14], 35.1%; in test [15], 30.4%; in test [16] it was 21.6%. Also, the Activity in test [17] amounted to 19.3%. In addition, the inhibition result in [3] and in test [4] was “Active” throughout. The inhibition entry in the test on Huh-7 [5] was “Dose-dependent effect”. Moreover, the IC50 – broadly, the concentration at which inhibition is half-maximal – with MDA-MB-231 stood at 0.87 µM; in [6], 5.78 µM; in test [7] it was 0.82 µM; in the test with MRC5 [8], 31.5 µM. For the same compound, the “Ratio IC50” value stood at 38.43 in the test with MRC5 [9] and 49.23 in the test on Huh-7 [10]. In addition, the “topoisomerase 1 inhibition (active/inactive)” value in test [11] was “Active”. For the same compound, the “inhibition call (active/not active)” value in test [12] is “Active”. In addition, the outcome in [18] and in test [19] was Active.
